Data set [1] deals with T1, Free fatty acid receptor 1 (Homo sapiens, UniProt O14842). Briefly: Agonist activity at human […] receptor expressed in CHO cells assessed as increase in intracellular calcium concentration after 90 secs by FLIPR assay in presence of 0.1% BSA. Format: functional, cell-based. In outline: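 CHO dhfr cells stably expressing human GPR40/FFA1 (NM_005303) plated and held overnight at 37 °C in 5% CO2. Loaded 60 min at 37 °C with Fluo 4-AM 2.5 μg/mL, probenecid 2.5 mmol/L and 0.1% fatty acid-free BSA. Compounds added over a concentration range, Ca2+ rise followed 90 s. Response scaled between vehicle (0%) and 10 μM γ-linolenic acid (100%).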
T1 sequence (O14842 whole entry): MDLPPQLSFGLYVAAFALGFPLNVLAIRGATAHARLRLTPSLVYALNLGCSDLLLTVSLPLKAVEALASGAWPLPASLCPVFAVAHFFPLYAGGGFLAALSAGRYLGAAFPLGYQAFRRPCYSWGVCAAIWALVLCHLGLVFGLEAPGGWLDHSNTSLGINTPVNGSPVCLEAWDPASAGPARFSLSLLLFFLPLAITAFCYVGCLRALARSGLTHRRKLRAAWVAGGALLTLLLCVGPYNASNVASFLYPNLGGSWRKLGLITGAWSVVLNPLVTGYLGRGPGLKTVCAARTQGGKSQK
A general note: Calcium flux is commonly read through the fluorescence of an indicator in the cells.

Data set [2] concerns the target T1, Free fatty acid receptor 1. As to the kind of experiment: Displacement of 3-[4-({2',6'-dimethyl-6-[(4-[3H])-phenylmethoxy]biphenyl-3-yl}methoxy)phenyl] propanoic acid from human GPR40 receptor expressed in CHO cells after 90 mins by scintillation counting in presence of 0.2% BSA. The class given is cell-based. In outline:
(§1)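 Membranes from CHO lines stably expressing human or rat GPR40/FFA1, in Tris-HCl pH 7.5 with EDTA, protease inhibitors, 0.05% CHAPS and 0.2% fatty acid-free BSA. Tritiated ligand at 2 or 6 nmol/L with graded test compound, 90 min at room temperature. Filter harvest, scintillation counting. Nonspecific binding with 10 μmol/L unlabeled ligand. IC50 by nonlinear regression, Ki via Cheng–Prusoff with measured Kd. Averages of n = 2 or 3.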

Data set [3] addresses Free fatty acid receptor 1 (Rattus norvegicus, UniProt Q8K3T4). Briefly: Displacement of 3-[4-({2',6'-dimethyl-6-[(4-[3H])-phenylmethoxy]biphenyl-3-yl}methoxy)phenyl] propanoic acid from rat GPR40 receptor expressed in CHO cells after 90 mins by scintillation counting in presence of 0.2% BSA. Format: cell-based. In outline:
as §1

The nature of data set [4]: Octanol-water partition coefficient, log D of the compound at pH 7.4 by reverse-phase liquid chromatography. The class given is physicochemical.
The target in data set [5] is T1, Free fatty acid receptor 1. Briefly: Agonist activity at human […] receptor expressed in CHO cells assessed as increase in intracellular calcium concentration at 10 uM after 90 secs by FLIPR assay in presence of 0.1% BSA relative to control. Format: functional, cell-based. In outline: (§2)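 CHO dhfr cells stably expressing human GPR40/FFA1 (NM_005303) plated, incubated overnight at 37 °C in 5% CO2. Loaded 60 min at 37 °C with Fluo 4-AM (2.5 μg/mL), probenecid (2.5 mmol/L), 0.1% fatty acid-free BSA. Ca2+ rise monitored by FLIPR for 90 s after compound addition. Response expressed as % of 10 μM γ-linolenic acid response, vehicle-corrected.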

Data set [6] concerns the target T1, Free fatty acid receptor 1. Briefly: Agonist activity at human […] receptor expressed in CHO cells assessed as increase in intracellular calcium concentration at 1 uM after 90 secs by FLIPR assay in presence of 0.1% BSA relative to control. The class given is functional, cell-based. In outline:
as §2

The subject of data set [7] is Rattus norvegicus. Briefly: Antidiabetic activity in Wistar fatty rat assessed as decrease in plasma glucose level at 1 to 10 mg/kg, po administered as single dose 1 hr prior to glucose challenge measured after 120 mins by OGTT. Format: functional, organism-based. In outline:
(§3)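 Female Wistar fatty rats aged 17−19 weeks, fasted overnight. Dosed orally in 0.5% methylcellulose (vehicle control), then given oral glucose 1 g/kg 1 h later. Tail-vein blood taken pre-dose, at 0, and at 10, 30, 60 and 120 min. Glucose by autoanalyzer, insulin by RIA. Glucose AUC0−120 min and incremental insulin AUC0−120 min calculated. n = 6, one-tailed Williams test versus vehicle.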

Data set [8] has as its system Rattus norvegicus. As to the kind of experiment: Antidiabetic activity in Wistar fatty rat assessed as increase in plasma insulin level at 1 to 10 mg/kg, po administered as single dose 1 hr prior to glucose challenge measured after 120 mins by OGTT. Format: functional, organism-based. In outline:
as §3

Data set [9] concerns Rattus norvegicus. As to the kind of experiment: Antidiabetic activity in po dosed Wistar fatty rat assessed as decrease in plasma glucose level administered as single dose 1 hr prior to glucose challenge measured after 120 mins by OGTT. The following applies: read-out: MED. Format: functional. In outline: as §3
Data set [10] has as its system Rattus norvegicus. As to the kind of experiment: Antidiabetic activity in po dosed Wistar fatty rat assessed as increase in plasma insulin level administered as single dose 1 hr prior to glucose challenge measured after 120 mins by OGTT. Format: functional. To be noted: read-out: MED. In outline: as §3
The subject of data set [11] is Rattus norvegicus. As to the kind of experiment: Antidiabetic activity in Wistar fatty rat assessed as decrease in plasma glucose level at 10 mg/kg, po administered as single dose 4 hrs prior to glucose challenge measured after 120 mins by OGTT. The class given is functional, organism-based. More on the design: dose 10 mg/kg. In outline:
(§4)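 Female Wistar fatty rats aged 17−19 weeks, fasted overnight. Given compound orally (10 mg/kg) or vehicle (0.5% methylcellulose), with oral glucose 1 g/kg 4 h later. Tail-vein sampling pre-dose, at 0, and at 10–120 min. Glucose by autoanalyzer, insulin by RIA.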

Data set [12] concerns Rattus norvegicus. As to the kind of experiment: Antidiabetic activity in Wistar fatty rat assessed as increase in plasma insulin level at 10 mg/kg, po administered as single dose 4 hrs prior to glucose challenge measured after 120 mins by OGTT. The class given is functional, organism-based. More on the design: dose 10 mg/kg. In outline: as §4

Active and inactive are the calls of the source. The calls are words filed in the database; no cut-off is given here.

We go through 25 compounds from ChEMBL document CHEMBL2021847, “Identification of fused-ring alkanoic acids with improved pharmacokinetic profiles that act as G protein-coupled receptor 40/free fatty acid receptor 1 agonists” (J Med Chem, 2012).

Free fatty acid receptor 1 (Rattus norvegicus, UniProt Q8K3T4), sequence (Q8K3T4 whole entry): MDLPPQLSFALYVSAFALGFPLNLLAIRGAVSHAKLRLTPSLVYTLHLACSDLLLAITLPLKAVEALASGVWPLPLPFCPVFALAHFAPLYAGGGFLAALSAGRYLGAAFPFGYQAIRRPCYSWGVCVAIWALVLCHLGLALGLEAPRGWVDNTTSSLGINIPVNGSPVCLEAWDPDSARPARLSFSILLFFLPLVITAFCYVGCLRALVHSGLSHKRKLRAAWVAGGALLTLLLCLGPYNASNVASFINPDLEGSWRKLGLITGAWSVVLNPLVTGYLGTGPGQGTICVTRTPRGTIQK

Consider `CCOCCOc1cc(C)c(-c2cccc(COc3ccc4c(c3)COC4CC(=O)O)c2)c(C)c1` (centres undefined), for which, in data set [1], the concentration giving a half-maximal response (EC50) (in general, the midpoint of the concentration-response curve) came to 91 nM. In addition, the Ki (as a rule, a dissociation constant, usually derived from enzyme kinetics or from competition with a known ligand) in data set [2] is 390 nM; in [3] it was 67 nM. The chromatographic logD (usually a lipophilicity value derived from retention on a column) in data set [4] was 3.61.

Regarding `Cc1cccc(C)c1-c1cccc(COc2ccc3c(ccn3CC(=O)O)c2)c1`, the Ki in data set [2] and in data set [3] was more than 10000 nM each time. The Efficacy was 101% in data set [5] and 2% in [6]. In addition, the chromatographic logD in data set [4] came out at 3.93.

As to `Cc1cccc(C)c1-c1cccc(COc2ccc3c(c2)OCC3CC(=O)O)c1` (centres undefined), the half-maximal effective concentration (EC50) in data set [1] worked out at 27 nM. In addition, the chromatographic logD in [4] came out at 3.88.

For `Cc1ccc2ccccc2c1-c1cccc(COc2ccc3c(c2)OCC3CC(=O)O)c1` (centres undefined), the EC50 in [1] stood at 21 nM. The Ki stood at 41 nM in data set [2] and 470 nM in data set [3]. In addition, the chromatographic logD in data set [4] was found to be 4.33.

Consider `CCOCCOc1cc(C)c(-c2cccc(COc3ccc4c(c3)CCC(CC(=O)O)C4)c2)c(C)c1` (centres undefined), for which the half-maximal effective concentration (EC50) in [1] came to 510 nM. Besides, the values for the inhibition constant Ki in data set [2] and in data set [3] were 2100 nM and more than 10000 nM, respectively. Further, the chromatographic logD in data set [4] was 4.67.

`Cc1cc(OCc2ccccc2)cc(C)c1-c1cccc(COc2ccc3c(c2)OCC3CC(=O)O)c1` (centres undefined): in data set [1], the EC50 worked out at 28 nM. Also, the Ki stood at 18 nM in data set [2] and 100 nM in [3]. The compound also returned a chromatographic logD in data set [4] of 5.03.

As for `Cc1cccc(C)c1-c1cccc(COc2ccc3c(c2)OCCC(C(=O)O)C3)c1` (centres undefined), the EC50 in data set [1] is 70 nM. In data set [4], the chromatographic logD was determined as 4.05.

On to `Cc1cccc(C)c1-c1cccc(COc2ccc3c(CC(=O)O)coc3c2)c1`, for which the EC50 in data set [1] is 4900 nM. In data set [4], this compound returned a chromatographic logD of 4.04.

Consider `Cc1cccc(C)c1-c1cccc(COc2ccc3c(c2)CC3CC(=O)O)c1` (centres undefined), for which the EC50 in data set [1] worked out at 69 nM. Further, the Ki is 1200 nM in data set [2] and more than 10000 nM in data set [3]. In data set [4], this compound returned a chromatographic logD of 4.12.

Regarding `Cc1cccc(C)c1-c1cccc(COc2ccc3c(n2)CCC3CC(=O)O)c1` (centres undefined), the EC50 in data set [1] turned out to be 570 nM. For the same compound, the Ki in data set [2] and in data set [3] was more than 10000 nM throughout. Besides, the chromatographic logD in data set [4] was found to be 3.88.

Regarding `CCOCCOc1cc(C)c(-c2cccc(COc3ccc4c(c3)CCC(C(=O)O)C4)c2)c(C)c1` (centres undefined), the EC50 in data set [1] is 140 nM. Moreover, the Ki was 280 nM in data set [2] and more than 10000 nM in data set [3]. Besides, the chromatographic logD in [4] came to 4.33.

Regarding `Cc1cccc(C)c1-c1cc(COc2ccc3c(c2)OCC3CC(=O)O)ccc1OCc1ccccc1` (centres undefined), the concentration for a half-maximal effect (EC50) in data set [1] turned out to be 10 nM. The Ki in data set [2] came to 6.9 nM; in [3], 170 nM. Besides, the chromatographic logD in data set [4] worked out at 4.53.

Take `CCOCCOc1cc(C)c(-c2cccc(COc3ccc4c(c3)CC(CC(=O)O)C4)c2)c(C)c1` (centres undefined): the 50% effective concentration (EC50) in [1] came to 84 nM. For the same compound, the figures for the Ki in data set [2] and in data set [3] were 270 nM and more than 10000 nM, respectively. Further, in data set [4], the chromatographic logD amounted to 4.39.

`CCOCCOc1cc(C)c(-c2cccc(COc3ccc4c(c3)CC(C(=O)O)C4)c2)c(C)c1` (centres undefined): in data set [1], the half-maximal effective concentration (EC50) stood at 960 nM. The inhibition constant (Ki) in [2] and in data set [3] was more than 10000 nM each time. In data set [4], this compound yielded a chromatographic logD of 4.11.

In the case of `O=C(O)CC1COc2cc(OCc3cccc(-c4ccc5sccc5c4)c3)ccc21` (centres undefined), the EC50 in [1] amounted to 180 nM. Also, the inhibition constant (Ki) in [2] is 570 nM; in data set [3], more than 10000 nM. In data set [4], this compound displayed a chromatographic logD of 3.97.

Turning to `CCOCCOc1cc(C)c(-c2cccc(COc3ccc4c(c3)OCC4CC(=O)O)c2)c(C)c1` (centres undefined), the Ki in data set [3] came to 200 nM. This compound registered a chromatographic logD in [4] of 3.83. The result in [7], in data set [8], in data set [11] and in [12] was Active. Further, the minimal effective dose in [9] and in data set [10] was 10 mg/kg each time.

`O=C(O)CC1COc2cc(OCc3cccc(-c4csc5ccccc45)c3)ccc21` (centres undefined): the EC50 in data set [1] was determined as 39 nM. For the same compound, the Ki in [2] is 290 nM; in data set [3], more than 10000 nM. In data set [4], this compound showed a chromatographic logD of 3.99.

Regarding `CCOCCOc1cc(C)c(-c2cccc(CNc3ccc4c(c3)OCC4CC(=O)O)c2)c(C)c1` (centres undefined), in data set [1], the half-maximal effective concentration (EC50) came out at 48 nM. For the same compound, the Ki in data set [2] is 43 nM; in data set [3], 110 nM. Also, the chromatographic logD in data set [4] worked out at 3.13.

In the case of `Cc1cccc(C)c1-c1cccc(COc2ccc3c(c2)CCC3CC(=O)O)c1` (centres undefined), the EC50 in data set [1] came to 33 nM. In addition, in data set [4], the chromatographic logD amounted to 4.4.

Turning to `Cc1cccc(C)c1-c1cccc(COc2ccc3c(c2)CCCC3CC(=O)O)c1` (centres undefined), in [1], the concentration giving a half-maximal response (EC50) turned out to be 27 nM. This compound showed a chromatographic logD in data set [4] of 4.7.

In the case of `Cc1cc(C)c(-c2cccc(COc3ccc4c(c3)OCC4CC(=O)O)c2)c(C)c1` (centres undefined), the EC50 in [1] came to 33 nM. Besides, the inhibition constant (Ki) in data set [2] came to 36 nM; in [3], 130 nM. Further, the chromatographic logD in data set [4] is 4.47.

For the compound `Cc1ccc(-c2cccc(COc3ccc4c(c3)OCC4CC(=O)O)c2)c(C)c1` (centres undefined), the concentration giving a half-maximal response (EC50) in [1] came to 29 nM. Also, the Ki is 57 nM in [2] and 1600 nM in [3]. The chromatographic logD in data set [4] is 4.15.

For the compound `CCOCCOc1cc(C)c(-c2cccc(COc3ccc4c(c3)CC(=O)N4CC(=O)O)c2)c(C)c1`, the Ki in data set [2] and in [3] was more than 10000 nM in each case. For the same compound, the Efficacy in [5] came to 59%; in data set [6] it was 2%. The same compound had a chromatographic logD in data set [4] of 3.41.

In the case of `COc1ccc(COc2ccc3c(c2)OCC3CC(=O)O)cc1-c1c(C)cccc1C` (centres undefined), the EC50 in data set [1] was found to be 24 nM. The figures for the Ki in data set [2] and in data set [3] were 130 nM and 1600 nM, respectively. Further, the chromatographic logD in data set [4] was 3.31.

With `Cc1cccc(C)c1-c1cccc(COc2ccc3c(c2)CCCCC3CC(=O)O)c1` (centres undefined), the EC50 in [1] came out at 940 nM. The same compound gave a chromatographic logD in data set [4] of 5.02.
